ChEMBL document CHEMBL1926550, “Synthesis and antibacterial activity of naphthyridone derivatives containing mono/difluoro-methyloxime pyrrolidine scaffolds” (2012)
≈ marks a conversion by molar mass, not a printed value.

Tests used:
Assay type in all cases: functional
Escherichia coli [1] = test: Antibacterial activity against Escherichia coli 10-1 after 18 hrs by two fold serial dilution method; conditions: 10-1, 18 h
Method in brief: (§1)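 Agar two-fold serial dilution in melted Mueller-Hinton agar, final concentrations 128 down to 0.008 μg/mL. Plates inoculated with 10⁴ cfu and incubated at 35 °C for 18 h. MIC taken as the lowest concentration giving no visible growth on the plate.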

Escherichia coli [2] = test: Antibacterial activity against Escherichia coli 10-2 after 18 hrs by two fold serial dilution method; conditions: 10-2, 18 h; method in brief: as §1
Escherichia coli [3] = test: Antibacterial activity against Escherichia coli 10-3 after 18 hrs by two fold serial dilution method; conditions: 10-3, 18 h; method in brief: as §1
Klebsiella pneumoniae [4] = test: Antibacterial activity against Klebsiella pneumoniae 09-2 after 18 hrs by two fold serial dilution method; conditions: 09-2, 18 h; method in brief: as §1
Klebsiella pneumoniae [5] = test: Antibacterial activity against Klebsiella pneumoniae 10-1 after 18 hrs by two fold serial dilution method; conditions: 10-1, 18 h; method in brief: as §1
Klebsiella pneumoniae [6] = test: Antibacterial activity against Klebsiella pneumoniae 10-3 after 18 hrs by two fold serial dilution method; conditions: 10-3, 18 h; method in brief: as §1
Pseudomonas aeruginosa [7] = test: Antibacterial activity against Pseudomonas aeruginosa ATCC 27853 after 18 hrs by two fold serial dilution method; conditions: ATCC 27853, 18 h; method in brief: as §1
Pseudomonas aeruginosa [8] = test: Antibacterial activity against Pseudomonas aeruginosa 10-1 after 18 hrs by two fold serial dilution method; conditions: 10-1, 18 h; method in brief: as §1
Pseudomonas aeruginosa [9] = test: Antibacterial activity against Pseudomonas aeruginosa 10-2 after 18 hrs by two fold serial dilution method; conditions: 10-2, 18 h; method in brief: as §1
Pseudomonas aeruginosa [10] = test: Antibacterial activity against Pseudomonas aeruginosa 10-3 after 18 hrs by two fold serial dilution method; conditions: 10-3, 18 h; method in brief: as §1
[11] = tested on: Staphylococcus epidermidis; test: Antibacterial activity against methicillin-resistant Staphylococcus epidermidis 10-4 after 18 hrs by two fold serial dilution method; conditions: 10-4, 18 h
Method in brief: (§2)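 Agar two-fold serial dilution in melted Mueller-Hinton agar, 128 to 0.008 μg/mL. Plates inoculated with 10⁴ cfu, incubated 35 °C for 18 h. MIC taken as lowest concentration giving no visible growth on the plate.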

Staphylococcus aureus [12] = test: Antibacterial activity against methicillin-resistant Staphylococcus aureus 10-2 infected KM mouse systemic infection model assessed as decrease in mouse mortality administered orally twice after 1 and 4 hrs post infection measured up to 7 days; conditions: 10-2, po
Method in brief: (§3)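 Strains grown on MH agar at 35 °C for 18 h, suspended in gastric mucin. Male KM mice (19–21 g), groups of 10, infected intraperitoneally with 0.5 mL at 5–10× MLD. Four oral dose levels per drug at 1 and 4 h post infection. Mortality followed 7 days; ED50 with 95% confidence limits by Bliss method.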

[13] = tested on: Staphylococcus epidermidis; test: Antibacterial activity against methicillin-resistant Staphylococcus epidermidis 10-4 infected KM mouse systemic infection model assessed as decrease in mouse mortality administered orally twice after 1 and 4 hrs post infection measured up to 7 days; conditions: 10-4, po; method in brief: as §3
Escherichia coli [14] = test: Antibacterial activity against Escherichia coli 10-2 infected KM mouse systemic infection model assessed as decrease in mouse mortality administered orally twice after 1 and 4 hrs post infection measured up to 7 days; conditions: 10-2, po; method in brief: as §3
Klebsiella pneumoniae [15] = test: Antibacterial activity against Klebsiella pneumoniae 10-3 infected KM mouse systemic infection model assessed as decrease in mouse mortality administered orally twice after 1 and 4 hrs post infection measured up to 7 days; conditions: 10-3, po; method in brief: as §3
Pseudomonas aeruginosa [16] = test: Antibacterial activity against Pseudomonas aeruginosa 10-1 infected KM mouse systemic infection model assessed as decrease in mouse mortality administered orally twice after 1 and 4 hrs post infection measured up to 7 days; conditions: 10-1, po; method in brief: as §3
[17] = tested on: Staphylococcus epidermidis; test: Ratio of ciprofloxacin ED50 to compound ED50 for methicillin-resistant Staphylococcus epidermidis 10-4 infected KM mouse systemic infection model
[18] = tested on: Staphylococcus epidermidis; test: Ratio of gemifloxacin ED50 to compound ED50 for methicillin-resistant Staphylococcus epidermidis 10-4 infected KM mouse systemic infection model
Enterococcus faecium [19] = test: Antibacterial activity against Enterococcus faecium 09-1 after 18 hrs by two fold serial dilution method; conditions: 09-1, 18 h; method in brief: as §1
Staphylococcus aureus [20] = test: Antibacterial activity against Staphylococcus aureus ATCC 25923 after 18 hrs by two fold serial dilution method; conditions: ATCC 25923, 18 h; method in brief: as §1
Staphylococcus aureus [21] = test: Antibacterial activity against methicillin-resistant Staphylococcus aureus 10-1 after 18 hrs by two fold serial dilution method; conditions: 10-1, 18 h; method in brief: as §2
Staphylococcus aureus [22] = test: Antibacterial activity against methicillin-resistant Staphylococcus aureus 10-2 after 18 hrs by two fold serial dilution method; conditions: 10-2, 18 h; method in brief: as §2
Staphylococcus aureus [23] = test: Antibacterial activity against methicillin-resistant Staphylococcus aureus 10-3 after 18 hrs by two fold serial dilution method; conditions: 10-3, 18 h; method in brief: as §2
Staphylococcus aureus [24] = test: Antibacterial activity against methicillin-resistant Staphylococcus aureus 10-4 after 18 hrs by two fold serial dilution method; conditions: 10-4, 18 h; method in brief: as §2
Staphylococcus aureus [25] = test: Antibacterial activity against methicillin-sensitive Staphylococcus aureus 10-1 after 18 hrs by two fold serial dilution method; conditions: 10-1, 18 h; method in brief: as §1
Staphylococcus aureus [26] = test: Antibacterial activity against methicillin-sensitive Staphylococcus aureus 10-2 after 18 hrs by two fold serial dilution method; conditions: 10-2, 18 h; method in brief: as §1
Staphylococcus aureus [27] = test: Antibacterial activity against methicillin-sensitive Staphylococcus aureus 10-3 after 18 hrs by two fold serial dilution method; conditions: 10-3, 18 h; method in brief: as §1
Staphylococcus aureus [28] = test: Antibacterial activity against methicillin-sensitive Staphylococcus aureus 10-4 after 18 hrs by two fold serial dilution method; conditions: 10-4, 18 h; method in brief: as §1
Staphylococcus aureus [29] = test: Antibacterial activity against methicillin-sensitive Staphylococcus aureus 10-5 after 18 hrs by two fold serial dilution method; conditions: 10-5, 18 h; method in brief: as §1
Staphylococcus aureus [30] = test: Antibacterial activity against methicillin-sensitive Staphylococcus aureus 10-6 after 18 hrs by two fold serial dilution method; conditions: 10-6, 18 h; method in brief: as §1
[31] = tested on: Staphylococcus epidermidis; test: Antibacterial activity against methicillin-resistant Staphylococcus epidermidis 10-1 after 18 hrs by two fold serial dilution method; conditions: 10-1, 18 h; method in brief: as §2
[32] = tested on: Staphylococcus epidermidis; test: Antibacterial activity against methicillin-resistant Staphylococcus epidermidis 10-2 after 18 hrs by two fold serial dilution method; conditions: 10-2, 18 h; method in brief: as §2
[33] = tested on: Staphylococcus epidermidis; test: Antibacterial activity against methicillin-sensitive Staphylococcus epidermidis 10-1 after 18 hrs by two fold serial dilution method; conditions: 10-1, 18 h; method in brief: as §1
[34] = tested on: Staphylococcus epidermidis; test: Antibacterial activity against methicillin-sensitive Staphylococcus epidermidis 10-2 after 18 hrs by two fold serial dilution method; conditions: 10-2, 18 h; method in brief: as §1
Streptococcus pneumoniae = test: Antibacterial activity against Streptococcus pneumoniae 10-1 after 18 hrs by two fold serial dilution method; conditions: 10-1, 18 h; method in brief: as §1
Enterococcus faecium [35] = test: Antibacterial activity against Enterococcus faecium 09-2 after 18 hrs by two fold serial dilution method; conditions: 09-2, 18 h; method in brief: as §1
Enterococcus faecium [36] = test: Antibacterial activity against Enterococcus faecium 09-3 after 18 hrs by two fold serial dilution method; conditions: 09-3, 18 h; method in brief: as §1
Enterococcus faecium [37] = test: Antibacterial activity against Enterococcus faecium 09-4 after 18 hrs by two fold serial dilution method; conditions: 09-4, 18 h; method in brief: as §1
Enterococcus faecium [38] = test: Antibacterial activity against Enterococcus faecium 09-5 after 18 hrs by two fold serial dilution method; conditions: 09-5, 18 h; method in brief: as §1
Enterococcus faecium [39] = test: Antibacterial activity against Enterococcus faecium 09-6 after 18 hrs by two fold serial dilution method; conditions: 09-6, 18 h; method in brief: as §1
Enterococcus faecalis [40] = test: Antibacterial activity against Enterococcus faecalis 09-1 after 18 hrs by two fold serial dilution method; conditions: 09-1, 18 h; method in brief: as §1
Enterococcus faecalis [41] = test: Antibacterial activity against Enterococcus faecalis 09-2 after 18 hrs by two fold serial dilution method; conditions: 09-2, 18 h; method in brief: as §1
Escherichia coli [42] = test: Antibacterial activity against Escherichia coli ATCC 25922 after 18 hrs by two fold serial dilution method; conditions: ATCC 25922, 18 h; method in brief: as §1
Escherichia coli [43] = test: Antibacterial activity against Escherichia coli 09-1 after 18 hrs by two fold serial dilution method; conditions: 09-1, 18 h; method in brief: as §1
Escherichia coli [44] = test: Antibacterial activity against Escherichia coli 09-2 after 18 hrs by two fold serial dilution method; conditions: 09-2, 18 h; method in brief: as §1
Escherichia coli [45] = test: Antibacterial activity against Escherichia coli 09-3 after 18 hrs by two fold serial dilution method; conditions: 09-3, 18 h; method in brief: as §1

Compound: NCC1CN(c2nc3c(cc2F)c(=O)c(C(=O)O)cn3C2CC2)C/C1=N\OCF (racemic)
- MIC (Escherichia coli [1]): 32 µg/mL (≈ 78.6 µM)
- MIC (Escherichia coli [2]): 0.5 µg/mL (≈ 1.23 µM)
- MIC (Escherichia coli [3]): 16 µg/mL (≈ 39.3 µM)
- MIC (Klebsiella pneumoniae [4]): 32 µg/mL (≈ 78.6 µM)
- MIC (Klebsiella pneumoniae [5]): 0.03 µg/mL (≈ 0.0736 µM)
- MIC (Klebsiella pneumoniae [6]): 0.5 µg/mL (≈ 1.23 µM)
- MIC (Pseudomonas aeruginosa [7]): 0.5 µg/mL (≈ 1.23 µM)
- MIC (Pseudomonas aeruginosa [8]): 0.5 µg/mL (≈ 1.23 µM)
- MIC (Pseudomonas aeruginosa [9]): 32 µg/mL (≈ 78.6 µM)
- MIC (Pseudomonas aeruginosa [10]): 4 µg/mL (≈ 9.82 µM)
- MIC [11]: 2 µg/mL (≈ 4.91 µM)
- ED50 (Staphylococcus aureus [12]): 16.9 mg/kg
- ED50 [13]: 8 mg/kg
- ED50 (Escherichia coli [14]): 8.79 mg/kg
- ED50 (Klebsiella pneumoniae [15]): > 160 mg/kg
- ED50 (Pseudomonas aeruginosa [16]): 39.3 mg/kg
- Ratio ED50 [17]: 3.1
- Ratio ED50 [18]: 3
- MIC (Enterococcus faecium [19]): 32 µg/mL (≈ 78.6 µM)
- MIC (Staphylococcus aureus [20]): 0.015 µg/mL (≈ 0.0368 µM)
- MIC (Staphylococcus aureus [21]): 32 µg/mL (≈ 78.6 µM)
- MIC (Staphylococcus aureus [22]): 2 µg/mL (≈ 4.91 µM)
- MIC (Staphylococcus aureus [23]): 32 µg/mL (≈ 78.6 µM)
- MIC (Staphylococcus aureus [24]): 64 µg/mL (≈ 157 µM)
- MIC (Staphylococcus aureus [25]): 0.06 µg/mL (≈ 0.147 µM)
- MIC (Staphylococcus aureus [26]): 8 µg/mL (≈ 19.6 µM)
- MIC (Staphylococcus aureus [27]): 0.03 µg/mL (≈ 0.0736 µM)
- MIC (Staphylococcus aureus [28]): 0.25 µg/mL (≈ 0.614 µM)
- MIC (Staphylococcus aureus [29]): 0.125 µg/mL (≈ 0.307 µM)
- MIC (Staphylococcus aureus [30]): 0.5 µg/mL (≈ 1.23 µM)
- MIC [31]: 2 µg/mL (≈ 4.91 µM)
- MIC [32]: 1 µg/mL (≈ 2.45 µM)
- MIC [33]: 32 µg/mL (≈ 78.6 µM)
- MIC [34]: 64 µg/mL (≈ 157 µM)
- MIC (Streptococcus pneumoniae): 0.06 µg/mL (≈ 0.147 µM)
- MIC (Enterococcus faecium [35]): 32 µg/mL (≈ 78.6 µM)
- MIC (Enterococcus faecium [36]): 16 µg/mL (≈ 39.3 µM)
- MIC (Enterococcus faecium [37]): 0.06 µg/mL (≈ 0.147 µM)
- MIC (Enterococcus faecium [38]): 32 µg/mL (≈ 78.6 µM)
- MIC (Enterococcus faecium [39]): 0.03 µg/mL (≈ 0.0736 µM)
- MIC (Enterococcus faecalis [40]): 8 µg/mL (≈ 19.6 µM)
- MIC (Enterococcus faecalis [41]): 32 µg/mL (≈ 78.6 µM)
- MIC (Escherichia coli [42]): 0.008 µg/mL (≈ 0.0196 µM)
- MIC (Escherichia coli [43]): 32 µg/mL (≈ 78.6 µM)
- MIC (Escherichia coli [44]): 32 µg/mL (≈ 78.6 µM)
- MIC (Escherichia coli [45]): 32 µg/mL (≈ 78.6 µM)
